MT1-MMP act inh = blockers of MT1-MMP proenzyme processing, primary screen, HT1080 RFP-PRO-GFP cells, GFP/RFP fluorescence. 0.061% of 360,000 active. GFP/RFP ratio change, % at 20 µM. AID 651647, 2012. Matrix metalloproteinase-14 (Homo sapiens), P50281. GFP/RFP ratio fluorescence, overnight; percent of plate control window, DMSO zero;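 active means GFP/RFP ratio change of at least 30% with cell ATP level not reduced by more than half and red fluorescence within 50% of control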
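Assay system: HT1080 RFP-PRO-GFP cells | Dosing: 20 µM single dose, 1% DMSO | Incubation: Cells overnight before dosing, compound overnight, 37 °C, 5% CO2 | Evaluation: GFP/RFP fluorescence ratio | Control set: DMSO-only wells and HT1080 RFP-L50D-GFP cell wells as references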
pCIP destab = p/CIP-EGFP fusion destabilizers, primary screen, fluorescence, F442A cells. Q05BA5. 16 h. decrease of EGFP signal, % at 10 µM. 0.01% of 290,000 active;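 active means EGFP signal decrease of at least 30% at 10 µM or well 3 SD below plate mean, unless failing retest; inactive means the rest, including hits failing retest or dose response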
SKN-1 inh = suppressors of acrylamide-induced Pgst-4::GFP reporter in worms, primary screen, SKN-1 inhibitor project, whole organism, uHTS, GFP/RFP fluorescence ratio, strain VP596; inhibition, % at 21.8 µM; 0.49% of 360,000 active; C. elegans VP596 Pgst-4::GFP/RFP ratio, 24 h; AID 624304, 2012;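 active means interference check ratio from 0.5 to 1.5 plus GFP to RFP signal ratio inhibition reaching or exceeding a fixed threshold, cut at about 30% in these data, passing the limit was not always enough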
bovine MsrA act = bovine MsrA enzyme activators, primary screen, biochemical, absorbance, HTS; Methionine sulfoxide reductase A (Bos taurus); purified bovine MsrA, absorbance read-out; activation, % at 10.6 µM; 0.3% of 360,000 active; in the data active means activation above about 7.5%
MsrA inhibitor = bovine MsrA enzyme inhibitors, primary screen, biochemical, absorbance, HTS | Methionine sulfoxide reductase A (Bos taurus) | purified bovine MsrA, absorbance read-out | inhibition, % at 15.5 µM | 0.75% of 360,000 active | AID 651718, 2012; in the data active means inhibition above about 4.5%
MsrA act confirm = bovine MsrA activators, retest, confirmation, biochemical, absorbance, HTS. shares compounds with bovine MsrA act. purified bovine MsrA, absorbance read-out. activation, % at 10.6 µM. 12% of 1,000 active. AID 602270, 2012; in the data active means activation above about 4%;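 further: enzyme coupled to thioredoxin and thioredoxin reductase with NADPH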
Of the large screens only hits and unclear results are named; the others gave an inactive call (follow-up assays come after a bar, where shown). Rows were chosen to be rich in hits. Some 1.6% of all compounds tested hit in one or more screens of this group.

O=C(COc1ccc(Cl)cc1)Nc1cccc(-c2ccc3nncn3n2)c1	bovine MsrA act 15 | MsrA act confirm inactive
C=C(C)C1Cc2c(C)nn(-c3cccc4ccccc34)c2C1 (stereo not drawn)	bovine MsrA act 8.0 | MsrA act confirm inactive
CCOC(=O)C1(Cc2ccccc2)NC(c2ccccc2F)C2C(=O)N(CC)C(=O)C21 (stereo not drawn)	none
O=C(O)c1cccc2c1C(=O)c1ccccc1C2=O	none
COc1cc(Nc2ccc(C(=O)O)cc2[N+](=O)[O-])cc(OC)c1	bovine MsrA act 9.7 | MsrA act confirm 8.1
CC(=O)OCCn1c2nc(=O)[nH]c(=O)c-2nc2cc(C)c(C)cc21	bovine MsrA act 13 | MsrA act confirm 16
CN(C)S(=O)(=O)c1ccc2nc(NC(=O)c3cccnc3)sc2c1	none
CS(=O)(=O)N1CCN(C(=O)c2ccc(Cl)s2)CC1	bovine MsrA act 16 | MsrA act confirm inactive
C[n+]1c(-c2ccccc2)cc2c(=Cc3ccccc3)c3ccccc3n21	bovine MsrA act 19, MsrA inhibitor 12 (no result: pCIP destab) | MsrA act confirm 9.6
Cc1nnc(N/N=C/c2ccc([N+](=O)[O-])cc2)n1N	bovine MsrA act 21 | MsrA act confirm inactive
C=CCN(c1cccc(C(F)(F)F)c1)S(=O)(=O)c1cccc(C(=O)OCC(=O)Nc2ccccc2)c1	bovine MsrA act 8.3 | MsrA act confirm inactive
COc1ccc2c(c1)C1(Nc3ccccc3-c3nc4ccccc4n31)C(=O)N2 (stereo not drawn)	bovine MsrA act 8.7 | MsrA act confirm inactive
CCN=C1NC(c2ccccc2C(F)(F)F)C(C(=O)OC)=C(C)N1C (stereo not drawn)	none (no result: MT1-MMP act inh, pCIP destab, SKN-1 inh, bovine MsrA act)
CCCOc1ccc(-c2nn(-c3ccccc3)cc2/C=C2\SC(N)=NC2=O)cc1C	none
O=C(Nc1cccnc1Cl)c1cccs1	bovine MsrA act 17 | MsrA act confirm inactive
O=C1C(O)=CC(=C(c2ccccc2)c2ccccc2)c2ccccc21	bovine MsrA act 9.8 (no result: pCIP destab) | MsrA act confirm inactive
Cc1cc(N2CCNC[C@H]2C)ccc1N1C[C@@H](C)O[C@@H](C)C1	none (no result: MT1-MMP act inh, pCIP destab, SKN-1 inh, bovine MsrA act)
Cc1ccc(/C=N/Nc2nncn2N)cc1	bovine MsrA act 8.5 | MsrA act confirm inactive
COc1cccc(NC(=O)CN(C)CC(=O)NCc2ccc3c(c2)OCO3)c1	bovine MsrA act 11 (no result: pCIP destab) | MsrA act confirm inactive
Cc1cc(C)cc(N(CC(=O)Nc2ccccc2C(=O)N2CCOCC2)S(C)(=O)=O)c1	bovine MsrA act 9.2 | MsrA act confirm inactive
COC(=O)[C@]12C[C@H](CC(=O)NCc3cccs3)C(=O)N(CCC3=CCCCC3)C1=C[C@H](COCc1ccccc1)O[C@@H]2C	none (no result: MT1-MMP act inh, pCIP destab, SKN-1 inh, bovine MsrA act)
CCCc1nc(N2CCOCC2)c(C#N)c2c1CCCC2	none (no result: MT1-MMP act inh)
COc1ccc(NC(=O)CN2CCN(C3c4ccccc4-c4ccccc43)CC2)c(OC)c1	none
COc1ccc(C)cc1S(=O)(=O)Nc1cccc(SC)c1	bovine MsrA act 8.8 | MsrA act confirm inactive
CCCCc1c(-c2ccccc2OC)ncn1Cc1ccccc1C	none (no result: MT1-MMP act inh, pCIP destab, SKN-1 inh, bovine MsrA act)
O=C(CCSc1ccccn1)c1ccccc1	bovine MsrA act 7.8 | MsrA act confirm inactive
CC(=O)C1=C(C)N(Cc2ccc(F)cc2)C(=S)NC1c1ccc(Br)cc1 (stereo not drawn)	none (no result: MT1-MMP act inh, pCIP destab, SKN-1 inh, bovine MsrA act)
CCCCOCC1CN(CCCC)S(=O)(=O)c2c(NCc3cc(OC)c(OC)c(OC)c3)cccc2O1 (stereo not drawn)	none (no result: MT1-MMP act inh, pCIP destab, SKN-1 inh, bovine MsrA act)
CC(=O)Oc1c(S(=O)(=O)c2ccccc2)c(C)nn1C(C)(C)C	bovine MsrA act 10 | MsrA act confirm inactive
Cc1ccc(C(=O)NC(=S)NCCCN2CCOCC2)cc1	none
Cc1ccc2cc(C#N)c(N3CCCN(S(=O)(=O)c4ccccc4)CC3)nc2c1	bovine MsrA act 8.7 | MsrA act confirm inactive
Cc1ccc(C(=O)CC(C(=O)O)n2cnc([N+](=O)[O-])n2)cc1 (stereo not drawn)	bovine MsrA act 9.4 | MsrA act confirm inactive
Cc1ccc(NC(=O)[C@@H](Cc2ccccc2)NC(=O)[C@H]2O[C@@H](n3ccc(=O)[nH]c3=O)[C@H](O)[C@@H]2O)cc1C	none (no result: MT1-MMP act inh, pCIP destab, SKN-1 inh, bovine MsrA act)
CCOC(=O)CSc1nnc(-c2nnc(SCC(=O)OCC)n2CC)n1CC	bovine MsrA act 7.7 | MsrA act confirm inactive
NC(=S)Nc1ccc2c(c1)OCO2	bovine MsrA act 15 | MsrA act confirm inactive
CCOC(=O)c1nn(-c2ccc(C)cc2)c(=O)c2c(N)scc12	bovine MsrA act 8.6 | MsrA act confirm inactive
CCCOc1ccc(/C(O)=C2\C(=O)C(=O)N(CCCN(C)C)C23C(=O)N(C)c2ccccc23)cc1 (stereo not drawn)	none (no result: MT1-MMP act inh, SKN-1 inh, bovine MsrA act, MsrA inhibitor)
O=C(CC(c1ccccc1)c1cc(Cl)ccc1O)N1CCOCC1 (stereo not drawn)	bovine MsrA act 9.8 | MsrA act confirm inactive
O=C(C=Cc1ccccc1Cl)c1ccccc1	none (no result: pCIP destab)
O=C(NCCNC(=O)c1ccc(-c2ccc(Cl)c(Cl)c2)o1)c1cnccn1	bovine MsrA act 10 | MsrA act confirm inactive
CCOC(=O)c1[nH]c2ccc(OC)cc2c1NS(=O)(=O)c1ccc(OC)cc1OC	bovine MsrA act 9.7 | MsrA act confirm inactive
COC(=O)c1sccc1NC(=O)CSc1ccccc1NS(=O)(=O)c1ccccc1Cl	bovine MsrA act 8.3 | MsrA act confirm inactive
CC(=O)c1c(C)n(-c2ccc(Cl)cc2)c2ccc(O)cc12	bovine MsrA act 7.8 | MsrA act confirm inactive
O=C(N[C@H](C(=O)N1CCC[C@H]1C(=O)NCCc1ccccc1Cl)C1CCCCC1)c1ccc(Cl)c(Cl)c1	none (no result: MT1-MMP act inh, pCIP destab, SKN-1 inh, bovine MsrA act)
COc1ccc(CN2C[C@H](COCc3ccccc3)Oc3cccc(Oc4ccc(C(C)C)cc4)c3S2(=O)=O)cc1	none (no result: MT1-MMP act inh, pCIP destab, SKN-1 inh, bovine MsrA act)
Cc1nn(C)c(C)c1NC(=O)CCSc1nc(-c2ccco2)cc(C(F)(F)F)n1	none
c1ccc(-c2cc3c(N4CCOCC4)ncnc3s2)cc1	SKN-1 inh 38, bovine MsrA act 8.0 | MsrA act confirm inactive
COc1ccc(/C(C)=N/NC(=O)CNC(=O)c2ccco2)c(OC)c1	bovine MsrA act 8.6 | MsrA act confirm inactive
O=C(Nc1ccc(N2CCOCC2)cc1)c1ccncc1	none
Cc1cc(C)n(CCc2nc(-c3ccc(C(C)(C)C)cc3)cs2)n1	bovine MsrA act 9.3 | MsrA act confirm inactive
Cc1cccc(NC(=O)c2ccccc2NC(=O)c2ccccc2)n1	bovine MsrA act 18 | MsrA act confirm inactive
c1coc(-c2nc3c4ccccc4ccn3c2Cc2ccsc2)c1	none (no result: MT1-MMP act inh, pCIP destab, SKN-1 inh, bovine MsrA act)
S=c1[nH]nc(-c2ccccc2Cl)n1/N=C/C=C/c1ccco1	none
COc1ccc(/C=N/NC(=O)c2cccnc2)cc1CN1CCc2cc(OC)c(OC)cc2C1C (stereo not drawn)	bovine MsrA act 16 | MsrA act confirm inactive
COc1ccc(-c2nnn(Cc3ccccc3F)n2)cc1	bovine MsrA act 16 | MsrA act confirm inactive
Cc1ccc(S(=O)(=O)N(CC(=O)Nc2ccccc2C(=O)O)c2ccccc2)cc1	bovine MsrA act 7.8 | MsrA act confirm inactive

From PubChem
